Our source for the MIC and CC50 values is ChEMBL document CHEMBL1144104, “Antimicrobial and antitumor activities of mycosporulone” (J Nat Prod, 1999).

One data set deals with Enterococcus faecalis. Description: Antibacterial activity against Streptococcus faecalis after 24 to 72 hrs by disk diffusion method. The data set is classed as functional. Put shortly:
(§1)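 Paper-disk diffusion on agar plates. Cellulose disks carry crude EtOAc extract of the fungal culture filtrate; the extract is dried, then redissolved in 3 mL EtOAc. Inhibition zone diameters are read after 24-72 h of incubation, with the time depending on the target organism.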

Data set [1] concerns Staphylococcus aureus. Description: Antibacterial activity against Staphylococcus aureus after 24 to 72 hrs by disk diffusion method. The data set is classed as functional. In a few lines: as §1
In a further data set the test system is Escherichia coli. Description: Antibacterial activity against Escherichia coli after 24 to 72 hrs by disk diffusion method. The data set is classed as functional. Put shortly: as §1
The test system of a further data set is Pseudomonas aeruginosa. Description: Antibacterial activity against Pseudomonas aeruginosa after 24 to 72 hrs by disk diffusion method. The data set is classed as functional. In a few lines:
as §1

Data set [2] deals with Staphylococcus aureus. Description: Antibacterial activity against penicillin-resistant Staphylococcus aureus after 24 to 72 hrs by disk diffusion method. The data set is classed as functional. Put shortly: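 Cellulose-disk agar diffusion; growth medium includes soya phytone 5 g and NaCl 5 g per litre distilled water, pH 7.2, with 1.5% agar, autoclaved 120 °C for 20 min. Inhibition zone diameters read after 24-72 h of incubation, depending on the target organism.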

For another data set, the system named is MDA-MB-231. The data set is described as follows: Cytotoxicity against human MDA-MB-231 cells after 5 days by MTT assay. The data set is classed as functional. To be noted: MDA-MB-231, 120 h, read-out: LD50 (the source's name). Put shortly: (§2)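 Inhibition of tumour cells (human MDA-MB 231 clonogenic cells, human prostatic adenocarcinoma PC3 and murine leukemia L-1210) was read by Mossmann-derived MTT colorimetric method. Taxol and doxorubicin were run as references.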

The subject of the next data set is L1210. Description: Cytotoxicity against mouse L1210 cells after 5 days by MTT assay. Particulars: L1210, 120 h, read-out: LD50 (the source's name). The data set is classed as functional. In a few lines:
as §2

The next data set deals with PC-3. The data set is described as follows: Cytotoxicity against human PC-3 cells after 5 days by MTT assay. The data set is classed as functional. To be noted: PC-3, 120 h, read-out: LD50 (the source's name). In a few lines: as §2
Another data set deals with Nakaseomyces glabratus. Description: Antifungal activity against Candida glabrata after 24 to 72 hrs by disk diffusion method. The data set is classed as functional. Put shortly:
(§3)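 Yeasts grown on yeast extract 10 g, peptone 20 g and glucose 15 g per litre, pH 6.0, solidified with 1.5% agar and autoclaved 120 °C for 20 min. Cellulose-disk diffusion assay, with inhibition zone diameters recorded after 24-72 h of incubation, depending on the strain.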

The test system of another data set is Cryptococcus neoformans. The data set is described as follows: Antifungal activity against Cryptococcus neoformans 1 after 24 to 72 hrs by disk diffusion method. The data set is classed as functional. In a few lines:
as §3

Another data set has as its system Candida tropicalis. The data set is described as follows: Antifungal activity against amphotericin-resistant Candida tropicalis after 24 to 72 hrs by disk diffusion method. The data set is classed as functional. Put shortly: as §3
Data set [3] in a line: Cytotoxicity against human MRC5 cells after 5 days by MTT assay. The data set is classed as cell-based. To be noted: read-out: LD50. In a few lines: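 Human lung fibroblast MRC5 (nontumor) line in 96-well plates; modified Mossmann MTT colorimetric micromethod; compound tested up to a maximal concentration of 100 µg/mL.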

Values after ≈ are worked out from the molar mass of the structure shown. A value given as a limit tells only on which side of the number the result lay.

Consider `CN[C@@H]1[C@H](O[C@H]2[C@H](O[C@H]3[C@H](O)[C@@H](O)[C@H](N=C(N)N)[C@@H](O)[C@@H]3N=C(N)N)O[C@@H](C)[C@]2(O)C=O)O[C@@H](CO)[C@H](O)[C@H]1O` [STREPTOMYCIN], for which the MIC against Enterococcus faecalis was 420 µg/mL (≈ 722 µM); against Staphylococcus aureus [1] it was 420 µg/mL (≈ 722 µM); against Escherichia coli, 28 µg/mL (≈ 48.1 µM); against Pseudomonas aeruginosa, 140 µg/mL (≈ 241 µM); in the data set on Staphylococcus aureus [2] it was 14 µg/mL (≈ 24.1 µM).
For `CC(=O)O[C@H]1C(=O)[C@@]2(C)[C@H]([C@H](OC(=O)c3ccccc3)[C@]3(O)C[C@H](OC(=O)[C@H](O)[C@@H](NC(=O)c4ccccc4)c4ccccc4)C(C)=C1C3(C)C)[C@]1(OC(C)=O)CO[C@@H]1C[C@@H]2O` [PACLITAXEL], the figures for the CC50 with MDA-MB-231, in the data set with L1210 and in the data set on PC-3 were 0.003 µg/mL (≈ 0.00351 µM), 0.014 µg/mL (≈ 0.0164 µM) and 0.0027 µg/mL (≈ 0.00316 µM), respectively.
For the compound NYSTATIN, the results for the MIC in the data set on Nakaseomyces glabratus, against Cryptococcus neoformans and against Candida tropicalis were 28 µg/mL, 14 µg/mL and 14 µg/mL, respectively.
On to `C=C1OC(=O)[C@]2(C1=O)[C@H](C)C=CC(=O)[C@H]2O` [MYCOSPORULONE], for which the MIC was found to be 280 µg/mL (≈ 1260 µM) against Enterococcus faecalis; 420 µg/mL (≈ 1890 µM) against Staphylococcus aureus [1]; 420 µg/mL (≈ 1890 µM) against Nakaseomyces glabratus; 14 µg/mL (≈ 63 µM) against Escherichia coli; 14 µg/mL (≈ 63 µM) in the data set on Pseudomonas aeruginosa; 280 µg/mL (≈ 1260 µM) in the data set with Cryptococcus neoformans. In addition, the MIC against Candida tropicalis and with Staphylococcus aureus [2] was 14 µg/mL (≈ 63 µM) throughout. In addition, the CC50 at 120 h in [3] is over 100 µg/mL. The CC50 in the data set with MDA-MB-231 was 7.7 µg/mL (≈ 34.7 µM); in the data set with L1210, 0.3 µg/mL (≈ 1.35 µM); in the data set on PC-3 it was 2.6 µg/mL (≈ 11.7 µM).
On to `COc1cccc2c1C(=O)c1c(O)c3c(c(O)c1C2=O)C[C@@](O)(C(=O)CO)C[C@@H]3O[C@H]1C[C@H](N)[C@H](O)[C@H](C)O1` [DOXORUBICIN], for which the CC50 in the data set on MDA-MB-231 was determined as 0.09 µg/mL (≈ 0.166 µM); in the data set on L1210, 0.02 µg/mL (≈ 0.0368 µM); in the data set with PC-3, 0.19 µg/mL (≈ 0.35 µM).
With `CC1(C)S[C@@H]2[C@H](NC(=O)Cc3ccccc3)C(=O)N2[C@H]1C(=O)O` [PENICILLIN G], the MIC came to 14 µg/mL (≈ 41.9 µM) with Enterococcus faecalis; 14 µg/mL (≈ 41.9 µM) against Staphylococcus aureus [1]; 560 µg/mL (≈ 1670 µM) against Escherichia coli; 560 µg/mL (≈ 1670 µM) against Pseudomonas aeruginosa; 560 µg/mL (≈ 1670 µM) with Staphylococcus aureus [2].
Regarding `CC(=O)N1CCN(c2ccc(OCC3COC(Cn4ccnc4)(c4ccc(Cl)cc4Cl)O3)cc2)CC1` (configuration not stated) [KETOCONAZOLE], the minimal inhibitory concentration (MIC) against Nakaseomyces glabratus amounted to 14 µg/mL (≈ 26.3 µM); with Cryptococcus neoformans, 56 µg/mL (≈ 105 µM); against Candida tropicalis, 140 µg/mL (≈ 263 µM).
Take `NC[C@H]1O[C@H](O[C@H]2[C@H](O)[C@@H](O[C@H]3O[C@H](CO)[C@@H](O)[C@H](N)[C@H]3O)[C@H](N)C[C@@H]2N)[C@H](O)[C@@H](O)[C@@H]1O` [KANAMYCIN]: the MIC with Enterococcus faecalis turned out to be 560 µg/mL (≈ 1160 µM); against Staphylococcus aureus [1], 140 µg/mL (≈ 289 µM); against Escherichia coli it was 28 µg/mL (≈ 57.8 µM); against Pseudomonas aeruginosa it was 140 µg/mL (≈ 289 µM); against Staphylococcus aureus [2], 14 µg/mL (≈ 28.9 µM).
For `C[C@@H]1[C@H](O)[C@@H](C)/C=C/C=C/C=C/C=C/C=C/C=C/C=C/[C@H](O[C@@H]2O[C@H](C)[C@@H](O)[C@H](N)[C@@H]2O)C[C@@H]2O[C@](O)(C[C@@H](O)C[C@@H](O)[C@H](O)CC[C@@H](O)C[C@@H](O)CC(=O)O[C@H]1C)C[C@H](O)[C@H]2C(=O)O` [AMPHOTERICIN B], the results for the minimum inhibitory concentration (MIC) against Nakaseomyces glabratus, against Cryptococcus neoformans and with Candida tropicalis were 140 µg/mL (≈ 152 µM), 140 µg/mL (≈ 152 µM) and over 560 µg/mL, respectively.
